Screens: PubChem BioAssay, several laboratories
Granule exo inh: blocks lytic granule exocytosis; TALL-104 LAMP-1 surface exposure, flow cytometry; cells stimulated with thapsigargin and PMA; inhibition, % at 10 µM; 0.66% of 360,000 active; AID 651702;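 active = inhibition above about 55%, limit read from the data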
Myeloid diff 2: myeloid differentiation induction. calls only at 10 µM. AID 624256. ER-HoxA9 myeloid progenitors, lysozyme-GFP differentiation, flow cytometry. 1% of 360,000 active;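 active = normalized GFP-positive differentiation at or above the plate's own cutoff, the solvent-only control mean plus 3 SD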;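 note: cells exposed to compound for four days before flow analysis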
CendR NRP1 mod: NRP-1/CendR interaction modulation. FAM-RPARPAR peptide binding to NRP-1, fluorescence polarization. inhibition, % at 25 µM. 0.85% of 360,000 active;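 active = inhibition or corrected inhibition above about 18%, plus a signal ratio from 0.5 to 1.5, limit read from the data, passing the limit was not always enough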
Arr AP2 block: human beta-arrestin and AP2 interaction inhibition | inhibition, % at 10 µM | FITC-arrestin peptide / GST-AP2 beads, flow cytometry; AP2 beta2 appendage carries R879A mutation | 0.31% of 340,000 active;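 active = inhibition above a set limit, near 3 SD of compounds lacking own fluorescence, cut at about 54% in these data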
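Material – AP2 appendage R879A on GSH beads · Buffer or medium – PBS with 0.05% Tween 20 and 0.1% BSA · Probe or stimulus – fluorescein-tagged arrestin peptide at 50 nM final · Incubation – compound with beads 12 min RT, then probe 1 h RT · Detection – high-throughput flow cytometry of beads, ex 488, em 535 nm · Evaluation – percent response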
ATG4B inhibitor: inhibitors of human ATG4B cysteine protease | Q9Y4P1 | ATG4B cleavage of LC3-PLA2, NBD-HPC fluorescence, 1 h | inhibition, % at 8.33 µM | 0.51% of 340,000 active | AID 504462; in the data active = inhibition above about 40%
Target sequence (Q9Y4P1 whole entry, looked up): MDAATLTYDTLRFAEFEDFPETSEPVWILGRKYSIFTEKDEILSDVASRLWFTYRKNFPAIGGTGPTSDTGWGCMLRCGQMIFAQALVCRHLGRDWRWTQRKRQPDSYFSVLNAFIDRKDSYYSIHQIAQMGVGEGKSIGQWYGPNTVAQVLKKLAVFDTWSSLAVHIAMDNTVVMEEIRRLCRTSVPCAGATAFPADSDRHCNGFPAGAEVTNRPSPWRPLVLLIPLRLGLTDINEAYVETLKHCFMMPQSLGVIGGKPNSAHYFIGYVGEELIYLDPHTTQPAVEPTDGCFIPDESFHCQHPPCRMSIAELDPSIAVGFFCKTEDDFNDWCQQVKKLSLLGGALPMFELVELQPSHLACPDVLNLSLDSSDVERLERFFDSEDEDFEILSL
ABCB6 inh 2: blocks the human ABCB6 transporter; Q9NP58; K562-ABCB6 porphyrin accumulation, flow cytometry, 1 h; stronger effect = lower value; fluorescence ratio to DMSO, % at 10 µM; 0.19% of 360,000 active;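 active = fluorescence ratio to DMSO below 75%, the collection mean minus 3 SD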;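 note: signal is porphyrin accumulated inside mitochondria; lower ratio means ABCB6 inhibition with less porphyrin fluorescence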
Hits are given with their value. Compounds with a hit are over-represented: about 3.3% of the library has one in this group of screens.

What do the screens show for `Cc1ccccc1-c1nnn(CC(=O)N(C)CC(=O)Nc2ccccc2C(F)(F)F)n1`?
Granule exo inh: inactive; Myeloid diff 2: inactive; CendR NRP1 mod: inactive; Arr AP2 block: inactive; ATG4B inhibitor: inactive; ABCB6 inh 2: inactive

What do the screens show for `CN(C)S(=O)(=O)c1ccc(N2C(=O)CC2(/C=C/c2ccccc2)C(=O)NC2CCCC2)cc1` (stereo unspecified)?
Granule exo inh: inactive; Myeloid diff 2: inactive; CendR NRP1 mod: inactive; Arr AP2 block: inactive; ATG4B inhibitor: inactive; ABCB6 inh 2: inactive

Results for COc1ccc(NS(=O)(=O)c2cc(N/C(=N\S(=O)(=O)c3ccccc3)c3ccc(F)cc3)ccc2Cl)cc1 ?
Granule exo inh: inactive; Myeloid diff 2: active; CendR NRP1 mod: inactive; Arr AP2 block: inactive; ATG4B inhibitor: inactive; ABCB6 inh 2: inactive

What do the screens show for `CC(C)(C)c1ccc(NC(=O)c2c(F)cccc2Cl)cc1`?
Granule exo inh: inactive; Myeloid diff 2: inactive; CendR NRP1 mod: inactive; Arr AP2 block: inactive; ATG4B inhibitor: inactive; ABCB6 inh 2: inactive

Results for O=C(NC1CC1)c1ccc(COc2ccc(F)cc2)o1 ?
Granule exo inh: inactive; Myeloid diff 2: inactive; CendR NRP1 mod: 25; Arr AP2 block: inactive; ATG4B inhibitor: inactive; ABCB6 inh 2: inactive

What do the screens show for `Cc1ccccc1N=C1Nc2ccccc2N[C@]12C[C@H]1CCC(=O)N3CC[C@@H](C2)[C@@H]13`?
Granule exo inh: 58; Myeloid diff 2: inactive; CendR NRP1 mod: inactive; Arr AP2 block: inactive; ATG4B inhibitor: inactive; ABCB6 inh 2: inactive

How did O=C(CSc1n[nH]c(=O)[nH]c1=O)Nc1ccc(Br)cc1Br do in these assays?
Granule exo inh: inactive; Myeloid diff 2: inactive; CendR NRP1 mod: 31; Arr AP2 block: inactive; ATG4B inhibitor: inactive; ABCB6 inh 2: inactive

How did COc1cc(C)nc(-c2csc(C)n2)n1 do in these assays?
Granule exo inh: inactive; Myeloid diff 2: inactive; CendR NRP1 mod: inactive; Arr AP2 block: inactive; ATG4B inhibitor: inactive; ABCB6 inh 2: inactive

How did O=C(Nc1ccc(Cl)cc1)NC1CCCC1Cc1ccco1 (stereo unspecified) do in these assays?
Granule exo inh: inactive; Myeloid diff 2: inactive; CendR NRP1 mod: inactive; Arr AP2 block: inactive; ATG4B inhibitor: inactive; ABCB6 inh 2: inactive

What do the screens show for `Clc1ccccc1N/N=C/c1ccc2c(c1)OCO2`?
Granule exo inh: inactive; Myeloid diff 2: inactive; CendR NRP1 mod: inactive; Arr AP2 block: inactive; ATG4B inhibitor: inactive; ABCB6 inh 2: inactive

How did CCCCOc1ccc(C(=O)N/C(=C/C=C/c2ccccc2)C(=O)NCCO)cc1 do in these assays?
Granule exo inh: inactive; Myeloid diff 2: inactive; CendR NRP1 mod: inactive; Arr AP2 block: inactive; ATG4B inhibitor: inactive; ABCB6 inh 2: inactive

What do the screens show for `COc1ccc(S(=O)(=O)Nc2cccc3c2O[C@H](CN(C)Cc2ccc(C(=O)O)cc2)[C@@H](C)CN([C@H](C)CO)C3=O)cc1`?
Granule exo inh: inactive; Myeloid diff 2: inactive; CendR NRP1 mod: inactive; Arr AP2 block: inactive; ATG4B inhibitor: inactive; ABCB6 inh 2: inactive

What do the screens show for `O=C(C1=C(O)C(=O)N(CCCn2ccnc2)C1c1ccccc1)c1ccco1` (stereo unspecified)?
Granule exo inh: inactive; Myeloid diff 2: inactive; CendR NRP1 mod: inactive; Arr AP2 block: inactive; ATG4B inhibitor: inactive; ABCB6 inh 2: inactive

Results for CCOC(=O)/C(=C\c1ccc(C)cc1)NC(=O)c1ccccc1 ?
Granule exo inh: inactive; Myeloid diff 2: inactive; CendR NRP1 mod: inactive; Arr AP2 block: inactive; ATG4B inhibitor: inactive; ABCB6 inh 2: 70

What do the screens show for `CC1CCCN(CC(=O)Nc2ccc(S(=O)(=O)N3CCCC3)cc2)C1` (stereo unspecified)?
Granule exo inh: inactive; Myeloid diff 2: active; CendR NRP1 mod: inactive; Arr AP2 block: inactive; ATG4B inhibitor: inactive; ABCB6 inh 2: inactive

Results for O=C(C#Cc1ccccc1)c1cccc([N+](=O)[O-])c1 ?
Granule exo inh: inactive; Myeloid diff 2: inactive; CendR NRP1 mod: inactive; Arr AP2 block: inactive; ATG4B inhibitor: inactive; ABCB6 inh 2: 71

What do the screens show for `CCn1c(SCc2nc3ccccc3s2)nnc1-c1cccs1`?
Granule exo inh: inactive; Myeloid diff 2: inactive; CendR NRP1 mod: inactive; Arr AP2 block: inactive; ATG4B inhibitor: inactive; ABCB6 inh 2: inactive

How did Cc1cccc(C(C)C)c1NC(=O)Cc1ccc(S(=O)(=O)N2CCOCC2)s1 do in these assays?
Granule exo inh: inactive; Myeloid diff 2: inactive; CendR NRP1 mod: inactive; Arr AP2 block: inactive; ATG4B inhibitor: inactive; ABCB6 inh 2: inactive

What do the screens show for `CC1(C)CC(=O)C=C(C(=O)N2CCCC(C(=O)c3cccc(C(F)(F)F)c3)C2)O1` (stereo unspecified)?
Granule exo inh: inactive; Myeloid diff 2: inconclusive; CendR NRP1 mod: inactive; Arr AP2 block: inactive; ATG4B inhibitor: inactive; ABCB6 inh 2: inactive

What do the screens show for `COc1ccc(-n2cc3c(-c4cccc(Br)c4)nnc(C)c3n2)cc1`?
Granule exo inh: inactive; Myeloid diff 2: active; CendR NRP1 mod: inactive; Arr AP2 block: inactive; ATG4B inhibitor: inactive; ABCB6 inh 2: inactive

What do the screens show for `Cc1ccc(-c2cn(-c3ccc(SC(F)F)cc3)c3[n+]2CCC3)cc1`?
Granule exo inh: inactive; Myeloid diff 2: active; CendR NRP1 mod: inactive; Arr AP2 block: inactive; ATG4B inhibitor: inactive; ABCB6 inh 2: inactive

What do the screens show for `CC(C)(C)n1nnnc1C(c1ccccc1)N1CCN(C/C=C/c2ccccc2)CC1` (stereo unspecified)?
Granule exo inh: inactive; Myeloid diff 2: active; CendR NRP1 mod: inactive; ABCB6 inh 2: inactive

Results for CCOc1ccccc1N(CC(=O)NCCSCc1ccco1)S(=O)(=O)c1ccccc1 ?
Granule exo inh: inactive; Myeloid diff 2: inactive; CendR NRP1 mod: inactive; Arr AP2 block: inactive; ATG4B inhibitor: inactive; ABCB6 inh 2: inactive

How did CCc1cc2c(SCC(=O)N(C)C3CCS(=O)(=O)C3)ncnc2s1 (stereo unspecified) do in these assays?
Granule exo inh: inactive; Myeloid diff 2: inactive; CendR NRP1 mod: inactive; Arr AP2 block: inactive; ATG4B inhibitor: inactive; ABCB6 inh 2: inactive

What do the screens show for `CC(=O)c1ccc(OCC(O)CN2CCN(CCO)CC2)cc1` (stereo unspecified)?
Granule exo inh: inactive; Myeloid diff 2: inactive; CendR NRP1 mod: inactive; Arr AP2 block: inactive; ATG4B inhibitor: inactive; ABCB6 inh 2: inactive

Results for NC(=O)C[n+]1cccc2ccccc21 ?
Granule exo inh: inactive; Myeloid diff 2: inactive; CendR NRP1 mod: 32; Arr AP2 block: inactive; ATG4B inhibitor: inactive; ABCB6 inh 2: inactive

How did Cc1ccc2[nH]c3c(N4CCN(Cc5ccccc5)CC4)ncnc3c2c1 do in these assays?
Granule exo inh: inactive; Myeloid diff 2: inactive; CendR NRP1 mod: inactive; Arr AP2 block: inactive; ATG4B inhibitor: inactive; ABCB6 inh 2: inactive

Results for CCN1CCN(c2ccc(S(=O)(=O)N3CCCCC3)cc2NC(=O)/C=C/c2cccc(OC)c2OC)CC1 ?
Granule exo inh: inactive; Myeloid diff 2: active; CendR NRP1 mod: inactive; Arr AP2 block: inactive; ATG4B inhibitor: inactive; ABCB6 inh 2: inactive
